# From ChEMBL document CHEMBL1134139, “Synthesis and biological activity of novel macrocyclic antifungals. modification of the tyrosine moiety of the lipopeptidolactone FR901469” (2001)
# Numbered stars: 1 amine (or outer) side, 2 acyl side, 3 side chain; on linkers, the order of the positions; unused ones are H or OH. Bridge positions count the residues as written; N and C are the ends. Square brackets hold non-standard residues; d marks the D form. Peptide text beside a SMILES is read from it. ξ: configuration not given here. X2 = O=C(CCC(=O)N1CCNCC1)Nc1cc(C[C@H](N[*:1])C(=O)[*:2])ccc1O; X3 = O=C(O)CCC(=O)Nc1cc(C[C@H](N[*:1])C(=O)[*:2])ccc1O; Gln(3R-OH) = NC(=O)C[C@@H](O)[C@H](N)C(=O)O; X1 = CCCCCCCCCCCCC[C@H](CC(=O)[*:1])O[*:2]; Pro(3S-OH) = O=C(O)[C@H]1NCC[C@@H]1O; Hyp = O=C(O)[C@@H]1C[C@@H](O)CN1; Orn = NCCC[C@H](N)C(=O)O; ξA = CC(N)C(=O)O
# What was measured:
# [1] = system: Meyerozyma guilliermondii; assay: In vitro antifungal activity against Candida guilliermondii FP587 by agar dilution method using Sabouraud Dextrose agar.; assay type: functional
# Procedure, shortened: (§1)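 Agar dilution on Sabouraud Dextrose agar. MIC taken as the lowest concentration that inhibits visible growth.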
# Candida albicans [2] = assay: In vitro antifungal activity against Candida albicans FP579 by agar dilution method using Sabouraud Dextrose agar.; assay type: functional; procedure, shortened: as §1
# Candida parapsilosis = assay: In vitro antifungal activity against Candida parapsilosis 15001 by agar dilution method using Sabouraud Dextrose agar.; assay type: functional; conditions: Lodderomyces parapsilosis; procedure, shortened: as §1
# Candida tropicalis = assay: In vitro antifungal activity against Candida tropicalis 8001 by agar dilution method using Sabouraud Dextrose agar.; assay type: functional; procedure, shortened: as §1
# Mus musculus [3] = species on record: Mus musculus; assay: Ability to hemolyze ICR mouse RBCs at 1 mg/mL using microtiter red blood cell hemolysis assay.
# Candida albicans [4] = assay: In vitro Antifungal activity against Candida albicans FP633 by agar dilution method using Sabouraud Dextrose agar.; assay type: functional; procedure, shortened: as §1
# Candida albicans [5] = assay: In vitro antifungal activity against Candida albicans 13004 by broth microdilution method; assay type: functional
# Procedure, shortened: (§2)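 Broth microdilution run to NCCLS M27-A guidelines. MIC read per that standard.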
# Aspergillus fumigatus [6] = assay: In vitro antifungal activity against Aspergillus fumigatus 8004 by broth microdilution method; assay type: functional; procedure, shortened: as §2
# Aspergillus fumigatus [7] = assay: In vitro antifungal activity against Aspergillus fumigatus FP1305 by broth microdilution method; assay type: functional; procedure, shortened: as §2
# Candida albicans [8] = assay: In vitro antifungal activity against Candida albicans FP633 by broth microdilution method; assay type: functional; procedure, shortened: as §2
# Mus musculus [9] = assay: Compound was evaluated in vivo for antifungal activity and efficacy in disseminated murine candidiasis was determined; assay type: functional
# [10] = Candida tropicalis, read-out: MIC
Structure (SMILES),MIC [1] [µg/mL],MIC (Candida albicans [2]) [µg/mL],MIC (Candida parapsilosis) [µg/mL],MIC (Candida tropicalis) [µg/mL],MIC (Candida tropicalis; [10]) [µg/mL],Hemolytic activity (Mus musculus [3]) [%],MIC (Candida albicans [4]) [µg/mL],MIC (Candida albicans [5]) [µg/mL],MIC (Aspergillus fumigatus [6]) [µg/mL],MIC (Aspergillus fumigatus [7]) [µg/mL],MIC (Candida albicans [8]) [µg/mL],ED50 (Mus musculus [9]) [mg/kg]
CCCCCCCCCCCCC[C@H](CC(=O)N[C@@H](C(=O)N[C@H](C)C(=O)N[C@@H](Cc1ccc(O)c(Cl)c1)C(=O)N[C@H](C(=O)N1C[C@H](O)C[C@H]1C(=O)N[C@@H](C(=O)N[C@H](C(=O)N1CC[C@H](O)[C@H]1C(=O)N[C@H](C(=O)NCC(=O)N[C@@H](C(N)=O)[C@@H](C)O)[C@H](O)CC(N)=O)[C@@H](C)O)[C@@H](C)O)C(C)C)[C@@H](C)O)OC(=O)[C@@H](C)CCCN,0.78,0.78,0.78,0.78,0.78,97,0.39,,,,,
CCCCCCCCCCCCC[C@H](CC(=O)N[C@H](C(=O)N[C@H](C)C(=O)N[C@@H](Cc1ccc(OCC(=O)NCCN)cc1)C(=O)N[C@H](C(=O)N1C[C@H](O)C[C@H]1C(=O)N[C@H](C(=O)N[C@H](C(=O)N1CC[C@H](O)[C@H]1C(=O)N[C@H](C(=O)NCC(=O)N[C@H](C(N)=O)[C@@H](C)O)[C@H](O)CC(N)=O)[C@@H](C)O)[C@@H](C)O)C(C)C)[C@@H](C)O)OC(=O)[C@@H](C)CCCN.Cl,,,,,,45,,1,1,0.5,1,
CCCCCCCCCCCCC[C@H](CC(=O)N[C@@H](C(=O)N[C@H](C)C(=O)N[C@@H](Cc1ccc(OCC(=O)O)cc1)C(=O)N[C@H](C(=O)N1C[C@H](O)C[C@H]1C(=O)N[C@@H](C(=O)N[C@H](C(=O)N1CC[C@H](O)[C@H]1C(=O)N[C@H](C(=O)NCC(=O)N[C@@H](C(N)=O)[C@@H](C)O)[C@H](O)CC(N)=O)[C@@H](C)O)[C@@H](C)O)C(C)C)[C@@H](C)O)OC(=O)[C@@H](C)CCCN,,,,,,76,,0.5,1,0.125,0.5,
CCCCCCCCCCCCC[C@@H]1CC(=O)N[C@@H]([C@@H](C)O)C(=O)N[C@@H](C)C(=O)N[C@@H](Cc2ccc(O)c(NC(=O)CCC(=O)O)c2)C(=O)N[C@@H](C(C)C)C(=O)N2C[C@H](O)C[C@H]2C(=O)N[C@@H]([C@@H](C)O)C(=O)N[C@@H]([C@@H](C)O)C(=O)N2CC[C@H](O)[C@H]2C(=O)N[C@@H]([C@H](O)CC(N)=O)C(=O)NCC(=O)N[C@@H]([C@@H](C)O)C(=O)N[C@@H](CCCN)C(=O)O1 (TA[X3]V[Hyp]TT[Pro(3S-OH)][Gln(3R-OH)]GT[Orn]; linker N-C via X1),,,,,,79,,1,0.5,0.25,0.5,
CCCCCCCCCCCCC[C@H](CC(=O)N[C@@H](C(=O)N[C@H](C)C(=O)N[C@@H](Cc1ccc(O)c(N)c1)C(=O)N[C@H](C(=O)N1C[C@H](O)C[C@H]1C(=O)N[C@@H](C(=O)N[C@H](C(=O)N1CC[C@H](O)[C@H]1C(=O)N[C@H](C(=O)NCC(=O)N[C@@H](C(N)=O)[C@@H](C)O)[C@H](O)CC(N)=O)[C@@H](C)O)[C@@H](C)O)C(C)C)[C@@H](C)O)OC(=O)[C@@H](C)CCCN,0.78,1.56,1.56,1.56,1.56,100,0.78,,,,,
OC(Cn1cncn1)(Cn1cncn1)c1ccc(F)cc1F [FLUCONAZOLE],,,,,,,,,,,,> 20
CCCCCCCCCCCCC[C@H](CC(=O)N[C@@H](C(=O)N[C@H](C)C(=O)N[C@@H](Cc1ccc(O)c(NC(=O)[C@H](N)CO)c1)C(=O)N[C@H](C(=O)N1C[C@H](O)C[C@H]1C(=O)N[C@@H](C(=O)N[C@H](C(=O)N1CC[C@H](O)[C@H]1C(=O)N[C@H](C(=O)NCC(=O)N[C@@H](C(N)=O)[C@@H](C)O)[C@H](O)CC(N)=O)[C@@H](C)O)[C@@H](C)O)C(C)C)[C@@H](C)O)OC(=O)[C@@H](C)CCCN,,,,,,84,,2,2,0.5,1,
CCCCCCCCCCCCC[C@H](CC(=O)N[C@@H](C(=O)N[C@H](C)C(=O)N[C@@H](Cc1ccc(OCC(=O)NCCCn2ccnc2)cc1)C(=O)N[C@H](C(=O)N1C[C@H](O)C[C@H]1C(=O)N[C@@H](C(=O)N[C@H](C(=O)N1CC[C@H](O)[C@H]1C(=O)N[C@H](C(=O)NCC(=O)N[C@@H](C(N)=O)[C@@H](C)O)[C@H](O)CC(N)=O)[C@@H](C)O)[C@@H](C)O)C(C)C)[C@@H](C)O)OC(=O)[C@@H](C)CCCN.Cl,,,,,,53,,2,2,1,1,
CCCCCCCCCCCCC[C@H](CC(=O)N[C@@H](C(=O)N[C@H](C)C(=O)N[C@@H](Cc1ccc(O)c(NC(=O)C[C@H](N)C(=O)O)c1)C(=O)N[C@H](C(=O)N1C[C@H](O)C[C@H]1C(=O)N[C@@H](C(=O)N[C@H](C(=O)N1CC[C@H](O)[C@H]1C(=O)N[C@H](C(=O)NCC(=O)N[C@@H](C(N)=O)[C@@H](C)O)[C@H](O)CC(N)=O)[C@@H](C)O)[C@@H](C)O)C(C)C)[C@@H](C)O)OC(=O)[C@@H](C)CCCN,,,,,,75,,1,0.5,0.25,0.5,0.8
C[C@@H]1[C@H](O)[C@@H](C)/C=C/C=C/C=C/C=C/C=C/C=C/C=C/[C@H](O[C@@H]2O[C@H](C)[C@@H](O)[C@H](N)[C@@H]2O)C[C@@H]2O[C@](O)(C[C@@H](O)C[C@@H](O)[C@H](O)CC[C@@H](O)C[C@@H](O)CC(=O)O[C@H]1C)C[C@H](O)[C@H]2C(=O)O [AMPHOTERICIN B],,,,,,,,,,,,0.132
CCCCCCCCCCCCC[C@H](CC(=O)N[C@H](C(=O)N[C@@H](C)C(=O)N[C@@H](Cc1ccc(OCC(=O)O)c(NC(=O)CCN)c1)C(=O)N[C@H](C(=O)N1C[C@H](O)C[C@H]1C(=O)N[C@@H](C(=O)N[C@H](C(=O)N1CC[C@H](O)[C@H]1C(=O)N[C@H](C(=O)NCC(=O)N[C@H](C(N)=O)[C@@H](C)O)[C@H](O)CC(N)=O)[C@@H](C)O)[C@@H](C)O)C(C)C)[C@@H](C)O)OC(=O)[C@@H](C)CCCN.Cl,,,,,,23,,0.5,0.5,0.125,0.5,0.72
CCCCCCCCCCCCC[C@H](CC(=O)N[C@@H](C(=O)N[C@H](C)C(=O)N[C@@H](Cc1ccc(OCC(=O)N(C)C)cc1)C(=O)N[C@H](C(=O)N1C[C@H](O)C[C@H]1C(=O)N[C@@H](C(=O)N[C@H](C(=O)N1CC[C@H](O)[C@H]1C(=O)N[C@H](C(=O)NCC(=O)N[C@@H](C(N)=O)[C@@H](C)O)[C@H](O)CC(N)=O)[C@@H](C)O)[C@@H](C)O)C(C)C)[C@@H](C)O)OC(=O)[C@@H](C)CCCN,,,,,,85,,1,1,0.25,0.5,
CCCCCCCCCCCCC[C@H](CC(=O)N[C@@H](C(=O)N[C@H](C)C(=O)N[C@@H](Cc1ccc(O)c(NC(=O)[C@H](N)Cc2c[nH]cn2)c1)C(=O)N[C@H](C(=O)N1C[C@H](O)C[C@H]1C(=O)N[C@@H](C(=O)N[C@H](C(=O)N1CC[C@H](O)[C@H]1C(=O)N[C@H](C(=O)NCC(=O)N[C@@H](C(N)=O)[C@@H](C)O)[C@H](O)CC(N)=O)[C@@H](C)O)[C@@H](C)O)C(C)C)[C@@H](C)O)OC(=O)[C@@H](C)CCCN,,,,,,65,,2,2,2,2,
CCCCCCCCCCCCC[C@@H]1CC(=O)N[C@@H]([C@@H](C)O)C(=O)NC(C)C(=O)N[C@@H](Cc2ccc(O)c(NC(=O)CCC(=O)N3CCNCC3)c2)C(=O)N[C@@H](C(C)C)C(=O)N2C[C@H](O)C[C@H]2C(=O)N[C@@H]([C@@H](C)O)C(=O)N[C@@H]([C@@H](C)O)C(=O)N2CC[C@H](O)[C@H]2C(=O)N[C@@H]([C@H](O)CC(N)=O)C(=O)NCC(=O)N[C@@H]([C@@H](C)O)C(=O)N[C@@H](CCCN)C(=O)O1 (stereo partly drawn) (T[ξA][X2]V[Hyp]TT[Pro(3S-OH)][Gln(3R-OH)]GT[Orn]; linker N-C via X1),,,,,,46,,1,1,0.5,1,0.97
CCCCCCCCCCCCC[C@H](CC(=O)N[C@@H](C(=O)N[C@H](C)C(=O)N[C@@H](Cc1ccc(O)c(NC(=O)CC[C@H](N)C(=O)O)c1)C(=O)N[C@H](C(=O)N1C[C@H](O)C[C@H]1C(=O)N[C@@H](C(=O)N[C@H](C(=O)N1CC[C@H](O)[C@H]1C(=O)N[C@H](C(=O)NCC(=O)N[C@@H](C(N)=O)[C@@H](C)O)[C@H](O)CC(N)=O)[C@@H](C)O)[C@@H](C)O)C(C)C)[C@@H](C)O)OC(=O)[C@@H](C)CCCN,,,,,,60,,0.5,1,0.5,0.5,1.02
